An excerpt weighted towards active compounds, which were near 3.5% of everything screened.
MrgX1 ag: agonists of human MrgX1 receptor, primary screen, HEK293 cells, Fluo-4 calcium flux | Mas-related G-protein coupled receptor member X1 (Homo sapiens), Q96LB2 | Fluo-4 calcium fluorescence, agonist mode; hits give high values | B-score at 10 µM | 310,000 tested, 0.44% active | AID 588627, 2011;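 active = calcium response B-score plate-corrected fluorescence ratio at least 3 library SD, with starting fluorescence B-score inside 5 SD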
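System – MrgX1-expressing HEK293 cells · Incubation – cells plated overnight, dye loaded 0.5 h 37 °C, 0.5 h room temperature · Technique – kinetic Fluo-4 NW fluorescence of intracellular calcium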
RGS4 inh: RGS4 inhibitors, primary screen, cell-based, HEK293 M3R inducible RGS4, calcium flux | Regulator of G-protein signaling 4 (Homo sapiens), P49798 | Fluo-4 calcium flux; hits give high values; triggered by carbachol at its EC20 | B-score at 10 µM | 310,000 tested, 0.45% active | AID 463165, 2010;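 active = B-score, a plate-corrected calcium signal, over three deviations above library mean, with baseline fluorescence within five deviations of library mean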;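 note: RGS4 expression induced by doxycycline in cells with stable M3 receptor; B-score is computed from the integrated fluorescence ratio over baseline after carbachol; higher B-score means a larger calcium signal and so more RGS4 inhibition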
Target sequence (P49798 whole entry, looked up): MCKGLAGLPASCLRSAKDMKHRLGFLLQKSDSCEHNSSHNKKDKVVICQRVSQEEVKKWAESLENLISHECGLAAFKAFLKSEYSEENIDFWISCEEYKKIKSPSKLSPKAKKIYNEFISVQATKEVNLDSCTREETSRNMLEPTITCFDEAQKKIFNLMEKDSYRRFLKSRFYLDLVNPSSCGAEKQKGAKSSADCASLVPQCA
RGS4 act: RGS4 potentiators or activators, primary screen, cell-based, HEK293 M3R inducible RGS4, calcium flux. carbachol calcium flux Fluo4; hits give low values. 310,000 tested, 0.92% active. B-score at 10 µM;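 active = B-score of the integrated calcium signal more than 4 SD below the library mean, with starting fluorescence not abnormally high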;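 note: negative B-score means reduced calcium response which marks RGS4 activation or potentiation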
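Reagent: ECmax carbachol challenge; Test system: M3R-expressing HEK293 line, RGS4 induced by doxycycline; Schedule: overnight RGS4 induction, 30 min dye load 37 °C, 20 min compound RT; Detection: calcium dye Fluo4 fluorescence; Read-out: Agonist-evoked peak-minus-minimum fluorescence over baseline, integrated ratio, B score.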
MrgX1 PAM: positive allosteric modulators of MrgX1, primary screen, HEK293 cells, Fluo-4 calcium flux | 310,000 tested, 0.63% active | B-score at 10 µM | FDSS; hits give high values;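 active = plate-corrected calcium response at least 3 library SD above typical, normal starting fluorescence, not activating the receptor alone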;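 note: compound read alongside a low EC10 to EC30 dose of BAM8-22 agonist; peak minus trough fluorescence over baseline measured at the second addition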
MrgX1 antag: antagonists of human MrgX1 receptor, primary screen, HEK293 cells, Fluo-4 calcium flux; Mas-related G-protein coupled receptor member X1 (Homo sapiens), Q96LB2; 310,000 tested, 1.3% active; BAM8-22 antagonism; hits give low values; B-score at 10 µM;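 active = calcium-response B-score plate-corrected more than 3 library SD below zero, starting fluorescence within 5 deviations, no agonist response on first addition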;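 note: peak minus trough fluorescence over baseline after final BAM8-22 challenge near maximal dose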
An asterisk follows results filed as active; i = inactive.

SMILES	MrgX1 ag	RGS4 inh	RGS4 act	MrgX1 PAM	MrgX1 antag
COc1ccc(/C=N/NC(=O)CN(C)C(=O)OCc2ccccc2)cc1OC	i	i	i	i	i
CS(=O)(=O)/C(C#N)=C\c1cnc(S(=O)(=O)c2ccccc2)s1	29*	i	i	i	i
O=C(CCN1CCc2ccccc21)c1ccc2c(c1)OCCO2	i	i	i	i	i
COCCN=c1scc(-c2ccc3c(c2)NC(=O)CO3)n1/N=C(\C)c1ccc(O)cc1	i	i	i	i	-5.4*
CCOC(=O)CC1C(=O)NCCN1S(=O)(=O)c1cccc(C(F)(F)F)c1 (configuration not stated)	i	i	i	i	i
COc1ccc(CCN2C(=NC(=O)CC(C)C)SC3CS(=O)(=O)CC32)cc1 (configuration not stated)	i	i	i	i	i
O=C(COC(=O)c1cc([N+](=O)[O-])ccc1N1CCOCC1)Nc1ccc(Cl)cc1	i	i	i	i	-8.3*
CCCCC1CC(CSC(=N)N)OC1=O (configuration not stated)	i	i	i	i	i
CC(=O)NC(CC(=O)OCc1ccc([N+](=O)[O-])cc1)c1ccccc1 (configuration not stated)	i	i	i	i	i
CC(=O)NC1C(=O)N=C(SCC(=O)Nc2ccc(C(F)(F)F)cc2Cl)NC1=O (configuration not stated)	i	i	i	i	i
CC(C)(C#CC(O)(c1ccccc1)c1ccccc1)N1CCCCC1	i	i	-7.1*	i	i
CCCCN=c1scc(-c2ccc3c(c2)NC(=O)CO3)n1N=C1CCCC1	32*	i	i	i	i
CCOc1ccc(N(CC(=O)NN=C2CCCC2)S(C)(=O)=O)cc1	i	i	i	i	i
O=C(OCC(=O)N(CCc1ccccc1)Cc1ccccc1)c1ccccc1O	i	i	i	i	i
COc1ccc(CNS(=O)(=O)c2ccc3c(c2)NC(=O)C(C)S3)cc1 (configuration not stated)	i	i	i	i	i
Cc1ccccc1-c1nc2ccc(Cl)cc2c(=O)n1O	i	i	i	i	i
CCCCCCCCNC(=O)/C(C#N)=C/c1ccccc1[N+](=O)[O-]	i	i	-7.9*	i	i
COc1ccc(C(=O)NNC(=O)CSc2nc3c([nH]2)c(=O)n(C)c(=O)n3C)cc1	i	i	i	i	-4.6*
CCOC(=O)c1c(C)n(-c2ccc(C)cc2)c2c(C(C(C)=O)C(=O)O)c(Br)c(O)c(O)c12 (configuration not stated)	i	i	i	i	i
C=CCN1C(=O)[C@@H]2Cc3c([nH]c4ccccc34)C(c3ccc(O)cc3)N2C1=S (some centres not stated)	i	i	i	i	-5.3*
N#C/C(=C\c1ccc[nH]1)C(=O)NCC1CCCO1 (configuration not stated)	i	i	i	7.8*	i
CCN1C(=O)[C@@H]2[C@@H](c3ccc(-c4ccc(Cl)c(Cl)c4)c(OC)c3)N3CCCC[C@@]3(C(=O)OC)[C@@H]2C1=O	i	i	i	i	i
CC(=O)c1ccc(N2CCN(C(=O)CCS(=O)(=O)c3ccc4c(c3)NC(=O)CS4)CC2)cc1	i	i	i	i	i
COc1ccc2nc(NC(=O)C3=NN(c4ccccc4)C(=O)CC3)sc2c1	i	i	i	i	-5.6*
COc1cc(C(=O)NCCOc2cc(C)ccc2C(C)C)cc(OC)c1OC	i	i	i	i	-4.7*
CCN(CC)CC#CCC(O)(c1ccccc1)c1ccc(Br)cc1 (configuration not stated)	i	i	-7.8*	i	i
CCN(CC)CCOC(=O)c1ccc(NC(=O)CCCN2C(=O)/C(=C\c3cccs3)SC2=S)cc1	i	i	-7.6*	i	i
COc1ccc(N(CC(=O)NC2CCCC2)C(=O)Cn2nnc(-c3ccc(OC)c(OC)c3)n2)c(OC)c1	i	i	i	i	i

Screens: PubChem BioAssay, Johns Hopkins Ion Channel Center
